{"source": "ChEMBL document CHEMBL2380298", "about": "“Synthesis and antimicrobial activity of novel amphiphilic aromatic amino alcohols” (2013)", "assay_type_in_all_cases": "functional", "key": {"[1]": {"tested_on": "Staphylococcus epidermidis", "test": "Antimicrobial activity against Staphylococcus epidermidis ATCC 12228 by broth dilution method", "settings": "Staphylococcus epidermidis, ATCC 12228"}, "Staphylococcus aureus [2]": {"tested_on": "Staphylococcus aureus", "test": "Bactericidal activity against methicillin-resistant Staphylococcus aureus clinical isolate 264 after 24 hrs", "settings": "isolate 264, 24 h", "method_in_brief": "(§1)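 Bactericidal concentration: 0.1 ml from wells at the MIC dilution and the dilutions on either side was streaked onto tryptic soy agar and incubated 24 h. It was taken as the lowest drug concentration giving no growth (100% killing).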"}, "Staphylococcus aureus [3]": {"tested_on": "Staphylococcus aureus", "test": "Bactericidal activity against methicillin-resistant Staphylococcus aureus clinical isolate 260 after 24 hrs", "settings": "isolate 260, 24 h", "method_in_brief": "as §1"}, "Staphylococcus aureus [4]": {"tested_on": "Staphylococcus aureus", "test": "Bactericidal activity against methicillin-resistant Staphylococcus aureus clinical isolate 259 after 24 hrs", "settings": "isolate 259, 24 h", "method_in_brief": "as §1"}, "Staphylococcus aureus [5]": {"tested_on": "Staphylococcus aureus", "test": "Bactericidal activity against methicillin-resistant Staphylococcus aureus clinical isolate 257 after 24 hrs", "settings": "isolate 257, 24 h", "method_in_brief": "as §1"}, "Staphylococcus aureus [6]": {"tested_on": "Staphylococcus aureus", "test": "Bactericidal activity against methicillin-resistant Staphylococcus aureus clinical isolate 255 after 24 hrs", "settings": "isolate 255, 24 h", "method_in_brief": "as §1"}, "Staphylococcus aureus [7]": {"tested_on": "Staphylococcus aureus", "test": "Bactericidal activity against methicillin-resistant Staphylococcus aureus clinical isolate 238 after 24 hrs", "settings": "isolate 238, 24 h", "method_in_brief": "as §1"}, "Staphylococcus aureus [8]": {"tested_on": "Staphylococcus aureus", "test": "Bactericidal activity against methicillin-resistant Staphylococcus aureus clinical isolate 237 after 24 hrs", "settings": "isolate 237, 24 h", "method_in_brief": "as §1"}, "Staphylococcus aureus [9]": {"tested_on": "Staphylococcus aureus", "test": "Bactericidal activity against methicillin-resistant Staphylococcus aureus clinical isolate 236 after 24 hrs", "settings": "isolate 236, 24 h", "method_in_brief": "as §1"}, "Staphylococcus aureus [10]": {"tested_on": "Staphylococcus aureus", "test": "Bactericidal activity against methicillin-resistant Staphylococcus aureus clinical isolate 235 after 24 hrs", "settings": "isolate 235, 24 h", "method_in_brief": "as §1"}, "Staphylococcus aureus [11]": {"tested_on": "Staphylococcus aureus", "test": "Bactericidal activity against methicillin-resistant Staphylococcus aureus clinical isolate 232 after 24 hrs", "settings": "isolate 232, 24 h", "method_in_brief": "as §1"}, "Staphylococcus aureus [12]": {"tested_on": "Staphylococcus aureus", "test": "Bactericidal activity against methicillin-resistant Staphylococcus aureus clinical isolate 231 after 24 hrs", "settings": "isolate 231, 24 h", "method_in_brief": "as §1"}, "Staphylococcus aureus [13]": {"tested_on": "Staphylococcus aureus", "test": "Bactericidal activity against methicillin-resistant Staphylococcus aureus clinical isolate 225 after 24 hrs", "settings": "isolate 225, 24 h", "method_in_brief": "as §1"}, "Staphylococcus aureus [14]": {"tested_on": "Staphylococcus aureus", "test": "Bactericidal activity against methicillin-resistant Staphylococcus aureus clinical isolate 218 after 24 hrs", "settings": "isolate 218, 24 h", "method_in_brief": "as §1"}, "Staphylococcus aureus [15]": {"tested_on": "Staphylococcus aureus", "test": "Bactericidal activity against methicillin-resistant Staphylococcus aureus clinical isolate 212 after 24 hrs", "settings": "isolate 212, 24 h", "method_in_brief": "as §1"}, "[16]": {"tested_on": "Staphylococcus epidermidis", "test": "Bactericidal activity against Staphylococcus epidermidis ATCC 12228 after 24 hrs", "settings": "ATCC 12228, 24 h", "method_in_brief": "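MBC: after MIC determination, 0.1 ml from the MIC well and from two dilutions either side streaked on tryptic soy agar, incubated 24 h; MBC taken as lowest concentration giving no growth (100% kill).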"}, "Staphylococcus aureus [17]": {"tested_on": "Staphylococcus aureus", "test": "Antimicrobial activity against methicillin-resistant Staphylococcus aureus clinical isolate assessed as resistant isolates by broth dilution method"}, "Staphylococcus aureus [18]": {"tested_on": "Staphylococcus aureus", "test": "Antimicrobial activity against methicillin-resistant Staphylococcus aureus clinical isolate assessed as susceptible isolates by broth dilution method"}, "Staphylococcus aureus [19]": {"tested_on": "Staphylococcus aureus", "test": "Antimicrobial activity against methicillin-resistant Staphylococcus aureus clinical isolate by broth dilution method", "settings": "Staphylococcus aureus"}, "Staphylococcus aureus [20]": {"tested_on": "Staphylococcus aureus", "test": "Antimicrobial activity against methicillin-resistant Staphylococcus aureus clinical isolate 264 by broth dilution method"}, "Staphylococcus aureus [21]": {"tested_on": "Staphylococcus aureus", "test": "Antimicrobial activity against methicillin-resistant Staphylococcus aureus clinical isolate 260 by broth dilution method"}, "Staphylococcus aureus [22]": {"tested_on": "Staphylococcus aureus", "test": "Antimicrobial activity against methicillin-resistant Staphylococcus aureus clinical isolate 257 by broth dilution method"}, "Staphylococcus aureus [23]": {"tested_on": "Staphylococcus aureus", "test": "Antimicrobial activity against methicillin-resistant Staphylococcus aureus clinical isolate 259 by broth dilution method"}, "Staphylococcus aureus [24]": {"tested_on": "Staphylococcus aureus", "test": "Antimicrobial activity against methicillin-resistant Staphylococcus aureus clinical isolate 238 by broth dilution method"}, "Staphylococcus aureus [25]": {"tested_on": "Staphylococcus aureus", "test": "Antimicrobial activity against methicillin-resistant Staphylococcus aureus clinical isolate 255 by broth dilution method"}, "Staphylococcus aureus [26]": {"tested_on": "Staphylococcus aureus", "test": "Antimicrobial activity against methicillin-resistant Staphylococcus aureus clinical isolate 237 by broth dilution method"}, "Staphylococcus aureus [27]": {"tested_on": "Staphylococcus aureus", "test": "Antimicrobial activity against methicillin-resistant Staphylococcus aureus clinical isolate 236 by broth dilution method"}, "Staphylococcus aureus [28]": {"tested_on": "Staphylococcus aureus", "test": "Antimicrobial activity against methicillin-resistant Staphylococcus aureus clinical isolate 235 by broth dilution method"}, "Staphylococcus aureus [29]": {"tested_on": "Staphylococcus aureus", "test": "Antimicrobial activity against methicillin-resistant Staphylococcus aureus clinical isolate 232 by broth dilution method"}, "Staphylococcus aureus [30]": {"tested_on": "Staphylococcus aureus", "test": "Antimicrobial activity against methicillin-resistant Staphylococcus aureus clinical isolate 227 by broth dilution method"}, "Staphylococcus aureus [31]": {"tested_on": "Staphylococcus aureus", "test": "Antimicrobial activity against methicillin-resistant Staphylococcus aureus clinical isolate 231 by broth dilution method"}, "Staphylococcus aureus [32]": {"tested_on": "Staphylococcus aureus", "test": "Antimicrobial activity against methicillin-resistant Staphylococcus aureus clinical isolate 225 by broth dilution method"}, "Staphylococcus aureus [33]": {"tested_on": "Staphylococcus aureus", "test": "Antimicrobial activity against methicillin-resistant Staphylococcus aureus clinical isolate 215 by broth dilution method"}, "Staphylococcus aureus [34]": {"tested_on": "Staphylococcus aureus", "test": "Antimicrobial activity against methicillin-resistant Staphylococcus aureus clinical isolate 218 by broth dilution method"}, "Staphylococcus aureus [35]": {"tested_on": "Staphylococcus aureus", "test": "Antimicrobial activity against methicillin-resistant Staphylococcus aureus clinical isolate 212 by broth dilution method"}, "Staphylococcus aureus [36]": {"tested_on": "Staphylococcus aureus", "test": "Antimicrobial activity against methicillin-resistant Staphylococcus aureus clinical isolate 207 by broth dilution method"}, "Staphylococcus aureus [37]": {"tested_on": "Staphylococcus aureus", "test": "Antimicrobial activity against methicillin-resistant Staphylococcus aureus clinical isolate 205 by broth dilution method"}, "Staphylococcus aureus [38]": {"tested_on": "Staphylococcus aureus", "test": "Antimicrobial activity against methicillin-resistant Staphylococcus aureus clinical isolate 195 by broth dilution method"}, "Staphylococcus aureus [39]": {"tested_on": "Staphylococcus aureus", "test": "Antimicrobial activity against methicillin-resistant Staphylococcus aureus clinical isolate 178 by broth dilution method"}, "Staphylococcus aureus [40]": {"tested_on": "Staphylococcus aureus", "test": "Antimicrobial activity against methicillin-resistant Staphylococcus aureus clinical isolate 176 by broth dilution method"}, "Pseudomonas aeruginosa": {"tested_on": "Pseudomonas aeruginosa", "test": "Antimicrobial activity against Pseudomonas aeruginosa ATCC 27853 by broth dilution method"}}}
{"smiles": "O=C(N[C@H](CO)[C@H](O)c1ccc([N+](=O)[O-])cc1)C(Cl)Cl", "note": "[CHLORAMPHENICOL]", "values": [{"measurement": "MIC", "setting": "[1]", "value": 32, "unit": "µg/mL"}, {"measurement": "MBC", "setting": "Staphylococcus aureus [2]", "value": 64, "unit": "µg/mL"}, {"measurement": "MBC", "setting": "Staphylococcus aureus [3]", "value": 32, "unit": "µg/mL"}, {"measurement": "MBC", "setting": "Staphylococcus aureus [4]", "value": 8, "unit": "µg/mL"}, {"measurement": "MBC", "setting": "Staphylococcus aureus [5]", "value": 8, "unit": "µg/mL"}, {"measurement": "MBC", "setting": "Staphylococcus aureus [6]", "value": 8, "unit": "µg/mL"}, {"measurement": "MBC", "setting": "Staphylococcus aureus [7]", "value": 16, "unit": "µg/mL"}, {"measurement": "MBC", "setting": "Staphylococcus aureus [8]", "value": 16, "unit": "µg/mL"}, {"measurement": "MBC", "setting": "Staphylococcus aureus [9]", "value": 32, "unit": "µg/mL"}, {"measurement": "MBC", "setting": "Staphylococcus aureus [10]", "value": 32, "unit": "µg/mL"}, {"measurement": "MBC", "setting": "Staphylococcus aureus [11]", "value": 16, "unit": "µg/mL"}, {"measurement": "MBC", "setting": "Staphylococcus aureus [12]", "value": 16, "unit": "µg/mL"}, {"measurement": "MBC", "setting": "Staphylococcus aureus [13]", "value": 512, "unit": "µg/mL"}, {"measurement": "MBC", "setting": "Staphylococcus aureus [14]", "value": 128, "unit": "µg/mL"}, {"measurement": "MBC", "setting": "Staphylococcus aureus [15]", "value": 128, "unit": "µg/mL"}, {"measurement": "MBC", "setting": "[16]", "value": 128, "unit": "µg/mL"}, {"measurement": "Activity", "setting": "Staphylococcus aureus [17]", "value": 56.3, "unit": "%"}, {"measurement": "Activity", "setting": "Staphylococcus aureus [18]", "value": 43.7, "unit": "%"}, {"measurement": "MIC90", "setting": "Staphylococcus aureus [19]", "value": 32, "unit": "µg/mL"}, {"measurement": "MIC", "setting": "Staphylococcus aureus [20]", "value": 8, "unit": "µg/mL"}, {"measurement": "MIC", "setting": "Staphylococcus aureus [21]", "value": 4, "unit": "µg/mL"}, {"measurement": "MIC", "setting": "Staphylococcus aureus [22]", "value": 8, "unit": "µg/mL"}, {"measurement": "MIC", "setting": "Staphylococcus aureus [23]", "value": 128, "unit": "µg/mL"}, {"measurement": "MIC", "setting": "Staphylococcus aureus [24]", "value": 32, "unit": "µg/mL"}, {"measurement": "MIC", "setting": "Staphylococcus aureus [25]", "value": 4, "unit": "µg/mL"}, {"measurement": "MIC", "setting": "Staphylococcus aureus [26]", "value": 32, "unit": "µg/mL"}, {"measurement": "MIC", "setting": "Staphylococcus aureus [27]", "value": 64, "unit": "µg/mL"}, {"measurement": "MIC", "setting": "Staphylococcus aureus [28]", "value": 64, "unit": "µg/mL"}, {"measurement": "MIC", "setting": "Staphylococcus aureus [29]", "value": 64, "unit": "µg/mL"}, {"measurement": "MIC", "setting": "Staphylococcus aureus [30]", "value": 64, "unit": "µg/mL"}, {"measurement": "MIC", "setting": "Staphylococcus aureus [31]", "value": 64, "unit": "µg/mL"}, {"measurement": "MIC", "setting": "Staphylococcus aureus [32]", "value": 8, "unit": "µg/mL"}, {"measurement": "MIC", "setting": "Staphylococcus aureus [33]", "value": 64, "unit": "µg/mL"}, {"measurement": "MIC", "setting": "Staphylococcus aureus [34]", "value": 64, "unit": "µg/mL"}, {"measurement": "MIC", "setting": "Staphylococcus aureus [35]", "value": 8, "unit": "µg/mL"}, {"measurement": "MIC", "setting": "Staphylococcus aureus [36]", "value": 4, "unit": "µg/mL"}, {"measurement": "MIC", "setting": "Staphylococcus aureus [37]", "value": 8, "unit": "µg/mL"}, {"measurement": "MIC", "setting": "Staphylococcus aureus [38]", "value": 4, "unit": "µg/mL"}, {"measurement": "MIC", "setting": "Staphylococcus aureus [39]", "value": 4, "unit": "µg/mL"}, {"measurement": "MIC", "setting": "Staphylococcus aureus [40]", "value": 64, "unit": "µg/mL"}, {"measurement": "MIC", "setting": "Pseudomonas aeruginosa", "value": 32, "unit": "µg/mL"}]}
